# In the M2OR odorant receptor database:
# Residue numbers refer to the chain shown, from its start.
# How the values were obtained:
# Conditions in all cases: stereoisomer not certain
# OR52A5 (Homo sapiens) = molecular target: T1, OR52A5 (Homo sapiens) (UniProt Q9H2C5)
# T1 sequence (whole entry): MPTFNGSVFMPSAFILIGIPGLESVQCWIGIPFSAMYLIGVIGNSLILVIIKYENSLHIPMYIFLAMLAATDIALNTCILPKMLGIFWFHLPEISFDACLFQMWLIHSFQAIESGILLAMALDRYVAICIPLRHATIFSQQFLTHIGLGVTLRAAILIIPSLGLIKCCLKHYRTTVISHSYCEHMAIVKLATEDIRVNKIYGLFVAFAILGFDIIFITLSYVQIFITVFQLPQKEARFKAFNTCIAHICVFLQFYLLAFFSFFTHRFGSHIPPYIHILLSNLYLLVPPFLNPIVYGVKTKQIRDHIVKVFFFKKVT
# Summary of the method: (§1)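 Assay methods differ from source to source, frequently being transient luciferase assays in mammalian cell lines. For each receptor–molecule pair, the label responsive (active) applies when the original authors judged the measured signal statistically different from baseline, and non-responsive (inactive) applies otherwise.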
# OR52B2 (Homo sapiens) = molecular target: T2, OR52B2 (Homo sapiens) (UniProt Q96RD2)
# T2 sequence (whole entry): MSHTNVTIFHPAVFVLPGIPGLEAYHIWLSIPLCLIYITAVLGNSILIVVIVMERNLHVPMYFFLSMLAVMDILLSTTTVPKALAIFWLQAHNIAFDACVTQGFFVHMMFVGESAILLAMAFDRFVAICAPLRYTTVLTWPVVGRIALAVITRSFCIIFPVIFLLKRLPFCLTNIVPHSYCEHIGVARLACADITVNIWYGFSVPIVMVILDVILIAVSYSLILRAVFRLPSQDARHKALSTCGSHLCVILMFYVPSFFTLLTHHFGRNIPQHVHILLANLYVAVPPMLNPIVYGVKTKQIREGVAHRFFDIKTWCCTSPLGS
# Summary of the method: as §1
# OR52B4 (Homo sapiens) = molecular target: T3, OR52B4 (Homo sapiens) (UniProt Q8NGK2)
# T3 sequence (whole entry): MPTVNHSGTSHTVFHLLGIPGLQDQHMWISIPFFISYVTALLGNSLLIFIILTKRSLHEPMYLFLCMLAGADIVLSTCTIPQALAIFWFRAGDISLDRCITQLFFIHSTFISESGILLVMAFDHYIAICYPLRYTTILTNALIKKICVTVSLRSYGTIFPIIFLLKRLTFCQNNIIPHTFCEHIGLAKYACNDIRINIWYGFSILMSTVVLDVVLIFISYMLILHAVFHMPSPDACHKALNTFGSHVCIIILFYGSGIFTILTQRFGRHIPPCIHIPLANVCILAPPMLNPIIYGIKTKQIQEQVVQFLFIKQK
# Summary of the method: as §1
# OR52B6 (Homo sapiens) = molecular target: T4, OR52B6 (Homo sapiens) (UniProt Q8NGF0)
# T4 sequence (whole entry): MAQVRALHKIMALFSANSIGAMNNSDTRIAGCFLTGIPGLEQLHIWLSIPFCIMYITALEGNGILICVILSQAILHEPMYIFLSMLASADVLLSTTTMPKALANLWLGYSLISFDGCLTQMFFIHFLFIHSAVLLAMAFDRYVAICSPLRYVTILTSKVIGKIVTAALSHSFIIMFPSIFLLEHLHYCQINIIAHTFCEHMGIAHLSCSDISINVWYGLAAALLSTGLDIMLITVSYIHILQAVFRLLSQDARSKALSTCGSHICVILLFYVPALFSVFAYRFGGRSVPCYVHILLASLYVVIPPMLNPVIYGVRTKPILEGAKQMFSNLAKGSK
# Summary of the method: as §1
# OR52D1 (Homo sapiens) = molecular target: T5, OR52D1 (Homo sapiens) (UniProt Q9H346)
# T5 sequence (whole entry): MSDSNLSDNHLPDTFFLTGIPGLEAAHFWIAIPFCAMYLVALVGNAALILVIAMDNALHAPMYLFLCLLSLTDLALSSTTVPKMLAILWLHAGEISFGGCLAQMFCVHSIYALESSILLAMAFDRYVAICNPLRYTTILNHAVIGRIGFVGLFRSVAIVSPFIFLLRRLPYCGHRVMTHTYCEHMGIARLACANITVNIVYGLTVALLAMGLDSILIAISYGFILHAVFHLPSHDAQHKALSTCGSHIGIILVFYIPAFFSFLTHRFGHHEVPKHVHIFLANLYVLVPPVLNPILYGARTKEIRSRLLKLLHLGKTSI
# Summary of the method: as §1
# OR52E2 (Homo sapiens) = OR52E2 (Homo sapiens) (UniProt Q8NGJ4)
# Sequence of OR52E2 (Homo sapiens) (Q8NGJ4 whole entry): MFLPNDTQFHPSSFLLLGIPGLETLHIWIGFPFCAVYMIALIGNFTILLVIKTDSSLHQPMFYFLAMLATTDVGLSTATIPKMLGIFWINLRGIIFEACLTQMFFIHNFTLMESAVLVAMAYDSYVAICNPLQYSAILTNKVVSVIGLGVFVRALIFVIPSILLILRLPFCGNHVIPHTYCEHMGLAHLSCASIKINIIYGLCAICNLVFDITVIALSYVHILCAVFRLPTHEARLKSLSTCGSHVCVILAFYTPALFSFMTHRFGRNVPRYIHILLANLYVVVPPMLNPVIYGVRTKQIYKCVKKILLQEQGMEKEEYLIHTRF
# Summary of the method: as §1
# OR52E4 (Homo sapiens) = OR52E4 (Homo sapiens) (UniProt Q8NGH9)
# Sequence of OR52E4 (Homo sapiens) (Q8NGH9 whole entry): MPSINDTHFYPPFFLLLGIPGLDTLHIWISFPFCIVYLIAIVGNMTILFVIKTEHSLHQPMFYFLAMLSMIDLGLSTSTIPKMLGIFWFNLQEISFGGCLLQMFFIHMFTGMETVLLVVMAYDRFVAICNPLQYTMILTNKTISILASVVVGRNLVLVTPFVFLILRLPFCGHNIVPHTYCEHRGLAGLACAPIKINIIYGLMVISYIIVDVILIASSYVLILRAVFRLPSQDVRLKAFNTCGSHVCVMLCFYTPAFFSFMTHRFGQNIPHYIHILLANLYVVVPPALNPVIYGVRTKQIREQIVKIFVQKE
# Summary of the method: as §1
# OR52E5 (Homo sapiens) = OR52E5 (Homo sapiens) (UniProt Q8NH55)
# Sequence of OR52E5 (Homo sapiens) (Q8NH55 whole entry): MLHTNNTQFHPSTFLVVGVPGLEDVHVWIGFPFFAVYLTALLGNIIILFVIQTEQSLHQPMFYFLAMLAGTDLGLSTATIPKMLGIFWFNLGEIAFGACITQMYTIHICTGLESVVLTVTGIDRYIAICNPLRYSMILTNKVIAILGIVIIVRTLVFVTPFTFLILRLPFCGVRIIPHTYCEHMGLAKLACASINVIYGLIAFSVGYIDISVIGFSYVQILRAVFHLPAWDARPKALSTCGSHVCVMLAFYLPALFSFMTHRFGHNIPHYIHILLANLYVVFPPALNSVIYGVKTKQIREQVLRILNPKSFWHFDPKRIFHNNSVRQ
# Summary of the method: as §1
# OR52E6 (Homo sapiens) = OR52E6 (Homo sapiens) (UniProt Q96RD3)
# Sequence of OR52E6 (Homo sapiens) (Q96RD3 whole entry): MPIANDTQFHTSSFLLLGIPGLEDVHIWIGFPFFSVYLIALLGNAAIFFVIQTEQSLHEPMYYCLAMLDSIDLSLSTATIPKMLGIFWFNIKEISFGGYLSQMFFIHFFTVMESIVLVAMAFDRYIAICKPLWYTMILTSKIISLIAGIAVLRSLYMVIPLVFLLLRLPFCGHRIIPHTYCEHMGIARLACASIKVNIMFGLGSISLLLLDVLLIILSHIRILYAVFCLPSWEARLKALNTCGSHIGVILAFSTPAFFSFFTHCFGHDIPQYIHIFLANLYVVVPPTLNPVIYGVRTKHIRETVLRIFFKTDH
# Summary of the method: as §1
# OR52I1 (Homo sapiens) = molecular target: T6, OR52I1 (Homo sapiens) (UniProt Q8NGK6)
# T6 sequence (whole entry): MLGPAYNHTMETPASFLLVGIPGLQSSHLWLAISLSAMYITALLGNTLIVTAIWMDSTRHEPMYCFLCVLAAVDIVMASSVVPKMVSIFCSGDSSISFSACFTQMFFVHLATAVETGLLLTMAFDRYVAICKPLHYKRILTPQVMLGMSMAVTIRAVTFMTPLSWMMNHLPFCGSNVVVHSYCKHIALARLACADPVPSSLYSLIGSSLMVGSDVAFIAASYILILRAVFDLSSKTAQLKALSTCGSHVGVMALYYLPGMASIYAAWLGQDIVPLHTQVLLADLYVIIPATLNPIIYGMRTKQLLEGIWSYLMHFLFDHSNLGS
# Summary of the method: as §1
# OR52I2 (Homo sapiens) = molecular target: T7, OR52I2 (Homo sapiens) (UniProt Q8NH67)
# T7 sequence (whole entry): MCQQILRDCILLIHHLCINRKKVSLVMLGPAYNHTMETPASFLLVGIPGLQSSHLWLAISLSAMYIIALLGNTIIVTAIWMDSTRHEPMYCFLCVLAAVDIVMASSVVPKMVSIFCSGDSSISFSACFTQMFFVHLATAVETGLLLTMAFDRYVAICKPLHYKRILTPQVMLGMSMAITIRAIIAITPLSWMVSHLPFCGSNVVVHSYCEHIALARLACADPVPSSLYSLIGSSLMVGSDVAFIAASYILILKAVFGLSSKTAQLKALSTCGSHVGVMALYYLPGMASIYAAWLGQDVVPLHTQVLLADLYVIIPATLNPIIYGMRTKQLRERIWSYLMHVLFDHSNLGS
# Summary of the method: as §1
# OR52J3 (Homo sapiens) = OR52J3 (Homo sapiens) (UniProt Q8NH60)
# Sequence of OR52J3 (Homo sapiens) (Q8NH60 whole entry): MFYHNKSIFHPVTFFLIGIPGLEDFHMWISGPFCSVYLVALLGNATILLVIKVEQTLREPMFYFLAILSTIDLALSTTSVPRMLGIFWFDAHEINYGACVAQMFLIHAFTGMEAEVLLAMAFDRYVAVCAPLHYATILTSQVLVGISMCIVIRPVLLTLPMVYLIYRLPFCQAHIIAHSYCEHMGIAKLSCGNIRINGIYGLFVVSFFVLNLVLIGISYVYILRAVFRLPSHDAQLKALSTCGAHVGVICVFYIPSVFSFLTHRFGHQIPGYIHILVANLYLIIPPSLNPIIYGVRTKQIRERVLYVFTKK
# Summary of the method: as §1
# OR52K1 (Homo sapiens) = molecular target: T8, OR52K1 (Homo sapiens) (UniProt Q8NGK4)
# T8 sequence (whole entry): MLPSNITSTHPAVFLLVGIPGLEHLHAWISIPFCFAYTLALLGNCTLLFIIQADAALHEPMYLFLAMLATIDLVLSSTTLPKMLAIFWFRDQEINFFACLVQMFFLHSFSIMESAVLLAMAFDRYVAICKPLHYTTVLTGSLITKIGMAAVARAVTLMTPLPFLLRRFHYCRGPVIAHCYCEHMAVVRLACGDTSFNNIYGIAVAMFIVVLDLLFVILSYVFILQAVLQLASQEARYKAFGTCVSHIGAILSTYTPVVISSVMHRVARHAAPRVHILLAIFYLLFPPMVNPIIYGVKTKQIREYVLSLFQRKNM
# Summary of the method: as §1
# OR52K2 (Homo sapiens) = molecular target: T9, OR52K2 (Homo sapiens) (UniProt Q8NGK3)
# T9 sequence (whole entry): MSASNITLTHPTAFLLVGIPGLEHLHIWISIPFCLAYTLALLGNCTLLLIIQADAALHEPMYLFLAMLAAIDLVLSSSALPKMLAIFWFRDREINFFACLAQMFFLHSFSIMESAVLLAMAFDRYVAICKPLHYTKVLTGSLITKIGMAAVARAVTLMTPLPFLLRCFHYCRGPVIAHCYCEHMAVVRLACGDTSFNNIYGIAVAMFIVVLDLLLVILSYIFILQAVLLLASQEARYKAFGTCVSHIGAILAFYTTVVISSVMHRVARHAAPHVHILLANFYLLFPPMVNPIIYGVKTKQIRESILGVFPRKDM
# Summary of the method: as §1
# OR52L1 (Homo sapiens) [1] = molecular target: T10, OR52L1 (Homo sapiens) (UniProt Q8NGH7)
# T10 sequence (whole entry): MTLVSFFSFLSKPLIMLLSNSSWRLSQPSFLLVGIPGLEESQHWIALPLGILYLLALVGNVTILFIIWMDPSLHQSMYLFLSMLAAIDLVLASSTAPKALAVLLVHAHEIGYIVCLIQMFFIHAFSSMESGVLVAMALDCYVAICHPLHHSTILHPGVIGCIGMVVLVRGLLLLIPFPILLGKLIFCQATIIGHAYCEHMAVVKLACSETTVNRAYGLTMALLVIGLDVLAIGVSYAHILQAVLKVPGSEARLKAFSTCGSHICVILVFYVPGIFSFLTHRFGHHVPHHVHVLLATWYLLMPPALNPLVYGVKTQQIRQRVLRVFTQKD
# Summary of the method: as §1
# OR52M1 (Homo sapiens) = molecular target: T11, OR52M1 (Homo sapiens) (UniProt Q8NGK5)
# T11 sequence (whole entry): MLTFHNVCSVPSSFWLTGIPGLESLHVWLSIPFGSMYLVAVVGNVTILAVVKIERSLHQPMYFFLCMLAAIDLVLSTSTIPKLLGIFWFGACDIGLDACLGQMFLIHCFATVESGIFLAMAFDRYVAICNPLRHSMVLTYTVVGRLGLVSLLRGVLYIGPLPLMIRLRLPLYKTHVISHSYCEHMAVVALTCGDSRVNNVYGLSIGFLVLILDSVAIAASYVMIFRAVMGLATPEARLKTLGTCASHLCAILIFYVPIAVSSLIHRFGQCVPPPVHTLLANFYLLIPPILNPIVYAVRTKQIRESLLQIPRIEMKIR
# Summary of the method: as §1
# OR52N1 (Homo sapiens) = molecular target: T12, OR52N1 (Homo sapiens) (UniProt Q8NH53)
# T12 sequence (whole entry): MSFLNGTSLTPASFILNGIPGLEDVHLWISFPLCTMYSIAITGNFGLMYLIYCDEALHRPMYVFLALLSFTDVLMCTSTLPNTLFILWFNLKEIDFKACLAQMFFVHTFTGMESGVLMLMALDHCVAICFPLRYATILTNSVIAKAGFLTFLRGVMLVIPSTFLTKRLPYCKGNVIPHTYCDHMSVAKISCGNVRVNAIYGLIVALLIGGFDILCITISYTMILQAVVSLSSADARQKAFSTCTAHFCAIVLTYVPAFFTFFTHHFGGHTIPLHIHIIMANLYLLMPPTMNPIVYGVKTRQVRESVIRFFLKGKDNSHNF
# Summary of the method: as §1
# OR52N2 (Homo sapiens) = molecular target: T13, OR52N2 (Homo sapiens) (UniProt Q8NGI0)
# T13 sequence (whole entry): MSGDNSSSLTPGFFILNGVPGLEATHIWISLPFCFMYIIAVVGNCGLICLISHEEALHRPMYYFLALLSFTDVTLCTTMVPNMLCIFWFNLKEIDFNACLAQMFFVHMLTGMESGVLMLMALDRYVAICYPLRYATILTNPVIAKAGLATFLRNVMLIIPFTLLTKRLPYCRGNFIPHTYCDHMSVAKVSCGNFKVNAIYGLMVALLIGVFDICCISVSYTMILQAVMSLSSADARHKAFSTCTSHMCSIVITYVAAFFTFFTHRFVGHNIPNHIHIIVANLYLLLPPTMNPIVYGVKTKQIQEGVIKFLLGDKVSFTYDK
# Summary of the method: as §1
# OR52E1 (Homo sapiens) = OR52E1 (Homo sapiens) (UniProt Q8NGJ3)
# Sequence of OR52E1 (Homo sapiens) (Q8NGJ3 whole entry): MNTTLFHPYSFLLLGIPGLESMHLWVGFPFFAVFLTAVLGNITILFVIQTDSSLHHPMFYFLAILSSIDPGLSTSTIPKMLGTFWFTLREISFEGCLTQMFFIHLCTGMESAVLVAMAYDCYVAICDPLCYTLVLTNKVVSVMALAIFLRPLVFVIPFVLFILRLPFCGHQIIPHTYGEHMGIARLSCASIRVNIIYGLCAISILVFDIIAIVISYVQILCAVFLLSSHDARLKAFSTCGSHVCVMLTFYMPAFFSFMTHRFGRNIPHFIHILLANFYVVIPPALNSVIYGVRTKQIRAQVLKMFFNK
# Summary of the method: as §1
# OR52L1 (Homo sapiens) [2] = molecular target: T14, OR52L1 (Homo sapiens) (UniProt Q8NGH7); remark: listed apart in the source
# T14 sequence (whole entry): T10 sequence (whole entry) with C140R, C161R, K183T, W297R
# Summary of the method: as §1
Compound,odorant receptor agonist call (OR52A5 (Homo sapiens)),odorant receptor agonist call (OR52B2 (Homo sapiens)),odorant receptor agonist call (OR52B4 (Homo sapiens)),odorant receptor agonist call (OR52B6 (Homo sapiens)),odorant receptor agonist call (OR52D1 (Homo sapiens)),odorant receptor agonist call (OR52E2 (Homo sapiens)),odorant receptor agonist call (OR52E4 (Homo sapiens)),odorant receptor agonist call (OR52E5 (Homo sapiens)),odorant receptor agonist call (OR52E6 (Homo sapiens)),odorant receptor agonist call (OR52I1 (Homo sapiens)),odorant receptor agonist call (OR52I2 (Homo sapiens)),odorant receptor agonist call (OR52J3 (Homo sapiens)),odorant receptor agonist call (OR52K1 (Homo sapiens)),odorant receptor agonist call (OR52K2 (Homo sapiens)),odorant receptor agonist call (OR52L1 (Homo sapiens) [1]),odorant receptor agonist call (OR52M1 (Homo sapiens)),odorant receptor agonist call (OR52N1 (Homo sapiens)),odorant receptor agonist call (OR52N2 (Homo sapiens)),odorant receptor agonist call (OR52E1 (Homo sapiens)),odorant receptor agonist call (OR52L1 (Homo sapiens) [2])
CCCCC(S)C(C)CO (stereo not given),active,inactive,inactive,inactive,inactive,inactive,inactive,inactive,inactive,inactive,inactive,inactive,inactive,inactive,active,inactive,inactive,inactive,,
CC1CCCCCCCCCCCCC(=O)C1 (stereo not given),inactive,inactive,inactive,inactive,inactive,inactive,inactive,inactive,inactive,inactive,inactive,inactive,inactive,inactive,inactive,inactive,inactive,inactive,inactive,
CCCCCC(=O)C(C)C(C)=O (stereo not given),inactive,inactive,inactive,inactive,inactive,inactive,inactive,inactive,inactive,inactive,inactive,inactive,inactive,inactive,inactive,inactive,inactive,inactive,,
CC1=NC(C)C(C)S1 (stereo not given),inactive,inactive,inactive,inactive,inactive,inactive,inactive,,inactive,inactive,inactive,inactive,inactive,inactive,,inactive,inactive,inactive,inactive,inactive
CCCCCCO,,,,,inactive,,,,,,,,,,,,,,,
CCCC(S)CCOC(C)=O (stereo not given),inactive,inactive,inactive,inactive,inactive,inactive,inactive,,inactive,inactive,inactive,inactive,inactive,inactive,,inactive,inactive,inactive,inactive,inactive
CCCCCC(S)C(C)CO (stereo not given),inactive,inactive,inactive,inactive,inactive,inactive,inactive,inactive,inactive,inactive,inactive,inactive,inactive,inactive,inactive,inactive,inactive,inactive,,
CCC(=O)O,,,,,active,,,,,,,,,,,,,,,
CC(=O)C=CC1=C(C)CCCC1(C)C,,,,,active,,,,,,,,,,,,,,,
CCCCCCC(=O)CC,,,,,active,,,,,,,,,,,,,,,
CCCCCC1CCCC(=O)O1 (stereo not given),inactive,inactive,inactive,inactive,active,inactive,inactive,inactive,inactive,inactive,inactive,inactive,active,inactive,active,active,inactive,inactive,,
CC(=O)c1c(C)c([N+](=O)[O-])c(C(C)(C)C)c([N+](=O)[O-])c1C,inactive,inactive,inactive,inactive,inactive,inactive,inactive,inactive,inactive,inactive,inactive,inactive,inactive,inactive,inactive,inactive,inactive,inactive,inactive,
